Published values of several laboratories.
Lines come from different studies, so protocols differ. pIC50: −log10 of the molar value. Converted amounts (≈) assume the structure as drawn.

For `C#Cc1ccc(C=NNC(=O)c2cc(Br)cc(Br)c2O)c(O)c1`, the MIC80 was over 16 µg/mL (Aspergillus fumigatus; microbial growth; 48 h, pH 6.5).
For `C=C(CN(C(=O)c1c(C(F)F)nn(C)c1F)C1CC1)c1ccc(Cl)cc1Cl`, the EC50 was 0.0232 µg/mL (≈ 0.0555 µM) (Ustilaginoidea virens; microbial growth; 12 h).
With `C[C@@H](O)[C@H]1C(=O)N2C(C(=O)O)=C(SCCN=CN)C[C@H]12` the MIC was under 1 µg/mL (Enterococcus faecalis; microbial growth; VRE; drug-resistant strain).
`COC(=O)C1=C(C)NC(C)=C(C(=O)OC(C)(C)CN(C)CCC(c2ccccc2)c2ccccc2)C1c1cccc([N+](=O)[O-])c1` (stereo not drawn) gave an MIC of over 250 µM (Aspergillus fumigatus; microbial growth, broth dilution; 48 h).
`O=C(O)c1cn(C2CC2)c2cc(N3CCNCC3)c(F)cc2c1=O` has an MIC of under 1 µg/mL (Enterococcus faecalis; microbial growth; VRE; drug-resistant strain).
With `C#Cc1ccc(C=NNC(=O)c2ccc(Br)c(Br)c2)c(O)c1` the MIC80 was over 16 µg/mL (Aspergillus fumigatus; microbial growth; 48 h, pH 6.5).
`COc1ccc(C=NNC(=S)N[N+](=O)[O-])cc1OC` has a pIC50 of 2.92 (Leishmania major; parasite growth, MTT; 72 h, promastigote).
`C#Cc1cccc(O)c1C=NNC(=O)c1ccc(Br)cc1` gave an MIC80 of over 32 µg/mL (Aspergillus fumigatus; microbial growth; 48 h, pH 6.5).
With `O=[N+]([O-])NC(=S)NN=Cc1ccc(Br)cc1` the pIC50 was 3.37 (Leishmania major; parasite growth; J774.A1; 72 h, intracellular, amastigote).
